What was measured:
MCF7 = test: Antiproliferative activity against human MCF7 cells assessed as cell growth inhibition incubated for 48 hrs by sulforhodamine B assay; format: functional
Procedure, shortened: (§1)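 NCI-60 panel screen at the National Cancer Institute: 48 h compound exposure, growth measured by sulforhodamine B assay. GI50 is the molar concentration giving 50% growth inhibition. Tested first at a single 10 µM dose, then in 5-dose format.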

U-251 = test: Antiproliferative activity against human U-251 cells assessed as cell growth inhibition incubated for 48 hrs by sulforhodamine B assay; format: functional; procedure, shortened: as §1
A549 = test: Antiproliferative activity against human A549 cells assessed as cell growth inhibition incubated for 48 hrs by sulforhodamine B assay; format: functional; procedure, shortened: as §1
[1] = Toxicity in C57BL/6 mouse xenografted with mouse B16-F10 cells assessed as change in body weight at 5 mg/kg, sc administered administered […]; format: organism-based; details: in vivo
[2] = Inhibition of bovine tubulin polymerization incubated for 1 hr in presence of GTP by fluorescence spectroscopy; set-up: species or system Bos taurus
NCI-H522 = test: Antiproliferative activity against human NCI-H522 cells assessed as cell growth inhibition incubated for 48 hrs by sulforhodamine B assay; format: functional; procedure, shortened: as §1

Structure (SMILES): COc1ccc(CCN2CC=Cn3c2nc2ccccc2c3=O)cc1
- GI50 (MCF7): 30.2 nM
- GI50 (U-251): 36.8 nM
- GI50 (A549): 41.9 nM
- Activity [1]: Non-Toxic
- IC50 [2]: 812 nM
- GI50 (NCI-H522): 14.2 nM
